Read-outs that look alike come from different tables or passages of the source.
What was measured:
[1] = molecular target: CYP450 3A4 (Homo sapiens, UniProt P08684); assay: CYP450 inhibition, recombinant isoform; assay type: in vitro ADME
Summary of the method: (§1)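 Recombinant human CYP450 isoforms were incubated with isoform-specific probe substrates; for CYP3A4 these were midazolam and testosterone. Inhibition was quantified by LC-MS/MS analysis of probe-substrate turnover.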

[2] = molecular target: NK3 (Homo sapiens, UniProt P29371); assay: CEREP off-target radioligand binding panel; settings: read-out: inhibition of ligand binding
Sequence of NK3 (P29371 whole entry): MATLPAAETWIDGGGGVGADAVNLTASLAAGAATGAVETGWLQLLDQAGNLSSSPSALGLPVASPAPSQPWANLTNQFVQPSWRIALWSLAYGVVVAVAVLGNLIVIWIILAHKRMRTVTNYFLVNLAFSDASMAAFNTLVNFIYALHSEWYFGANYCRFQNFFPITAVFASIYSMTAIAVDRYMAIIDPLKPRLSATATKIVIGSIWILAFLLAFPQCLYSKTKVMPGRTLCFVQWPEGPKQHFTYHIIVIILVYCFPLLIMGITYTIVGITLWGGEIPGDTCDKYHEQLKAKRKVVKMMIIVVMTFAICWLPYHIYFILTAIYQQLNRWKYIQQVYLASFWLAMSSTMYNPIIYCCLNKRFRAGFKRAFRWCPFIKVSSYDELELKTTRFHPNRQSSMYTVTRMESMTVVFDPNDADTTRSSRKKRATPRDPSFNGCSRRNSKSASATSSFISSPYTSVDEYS
Summary of the method: (§2)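 CEREP secondary-pharmacology panel of 55 receptors, transporters and ion channels. Test compound at 10 µM was assessed for inhibition of binding of a radiolabelled reference ligand specific to each target. Result is percent inhibition of ligand binding.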

[3] = Kinetic solubility in simulated intestinal fluids; assay type: physicochemical
Summary of the method: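 Dissolved test compound concentration in FaSSIF or FeSSIF simulated intestinal fluids, determined by UV/Vis absorbance.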

[4] = GLP cardiopulmonary safety pharmacology study in NHPs; assay type: in vivo, NHP; settings: NHPs, 10, 30 and 60 mg/kg
[5] = Metabolite profile in hepatocytes; assay type: in vitro ADME; settings: metabolite profiling in five species (mouse, rat, dog, NHP, human)
Summary of the method: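 Test compound at 1 µM was incubated at 37°C for 4 h with cryopreserved hepatocytes from mouse, rat, dog, monkey or human. Metabolite masses and relative abundance came from HPLC/MS/MS peak areas. Structures were characterised by LC/MS/MS on a Q-Trap instrument.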

[6] = MDR1-MDCK permeability; assay type: in vitro ADME; settings: dog
Summary of the method: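 Transport across MDR1-MDCK cell monolayers. Apparent permeability was measured in the apical-to-basolateral direction (× 10−6 cm/s). Efflux ratio was calculated as Papp B-A / Papp A-B.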

[7] = Single-dose i.v./po PK in male CD-1 mice; assay type: in vivo, mouse; settings: for clearance: male, CD-1, mouse, plasma, iv, 1 mg/kg
Summary of the method: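 CD-1 mice received a single i.v. dose of 1 mg/kg (n = 12) or an oral gavage dose of 5 mg/kg (n = 12). Brains were collected at 1, 4, 8 and 12 h. Oral bioavailability came from i.v./po comparison; fabs came from kinetic analysis.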

[8] = test system: S. typhimurium bacterial strains TA98, TA100, TA1535, TA1537; assay: Non-GLP screening; assay type: cell-based, Salmonella typhimurium; settings: 5–100 µM, with and without Aroclor-induced rat liver S9
Summary of the method: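 Non-GLP mini-Ames screen using S. typhimurium TA98, TA100, TA1535 and TA1537, with and without Aroclor-induced rat liver S9. Test article was applied at 5–100 µM. Read-out was bacterial growth from reversion of the histidine mutation.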

[9] = GLP 28-d repeat-dose toxicity and in vivo micronucleus study in rats; design: species or system rat
[10] = Plasma protein binding, equilibrium dialysis; assay type: in vitro ADME; settings: human
Summary of the method: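 Equilibrium dialysis of test compound in human, rat or mouse plasma against buffer across a semipermeable membrane. Compound concentrations in both compartments were measured by LC/MS, and percent bound was derived from them.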

[11] = test system: Aβ42 and Aβ40 levels in plasma and brain; assay: 9-d repeat-dose efficacy in C57BL/6J mice; assay type: in vivo, mouse; settings: 10 mg/kg/d for 9 d
[12] = molecular target: adenosine A3 (Homo sapiens, UniProt P0DMS8); assay: CEREP off-target radioligand binding panel; settings: read-out: inhibition of ligand binding
Sequence of adenosine A3 (P0DMS8 whole entry): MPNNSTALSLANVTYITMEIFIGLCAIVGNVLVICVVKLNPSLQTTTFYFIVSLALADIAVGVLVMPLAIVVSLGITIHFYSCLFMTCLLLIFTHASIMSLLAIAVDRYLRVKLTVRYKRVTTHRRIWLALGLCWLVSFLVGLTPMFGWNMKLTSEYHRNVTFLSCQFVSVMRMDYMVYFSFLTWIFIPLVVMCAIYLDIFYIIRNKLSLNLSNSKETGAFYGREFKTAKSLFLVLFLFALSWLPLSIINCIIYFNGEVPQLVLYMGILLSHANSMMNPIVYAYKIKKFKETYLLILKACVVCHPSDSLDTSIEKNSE
Summary of the method: as §2

[13] = test system: S. typhimurium strains TA1535, TA1537, TA98, TA100 and E. coli strain WP2 (uvrA); assay: GLP Salmonella–Escherichia coli/microsome plate incorporation; assay type: cell-based, Salmonella typhimurium; settings: two S. typhimurium strains (T98 and T100), only with Aroclor-induced rat liver S9
Summary of the method: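 GLP plate-incorporation mutagenicity test using S. typhimurium TA1535, TA1537, TA98 and TA100 and E. coli WP2 (uvrA). Each strain was run with and without a metabolic activation mix of Aroclor 1254–induced rat liver microsomes (S9). Read-out is revertant bacterial growth.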

[14] = Necropsy, histopathology and weight gain in chronically treated PSAPP mice; assay type: in vivo, mouse; settings: chronic 25 mg/kg/d, 3 mo
Summary of the method: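 Female PSAPP mice, 9–10 per group, were dosed with vehicle (PEG 400/water/Tween 20) or test compound 25 mg/kg/d by oral gavage for 3 mo. Body weight was recorded three times weekly to monitor weight gain. Necropsy and histopathology followed the treatment period.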

[15] = Liver microsomal stability, human; assay type: in vitro ADME; settings: liver microsomes
Summary of the method: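 Test compound at 1 µM was incubated for 30 min with liver microsomes at 1 mg/ml (human, rat or mouse). Result is percent of parent compound remaining.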

[16] = molecular target: dopamine D1 (Homo sapiens, UniProt P21728); assay: CEREP off-target radioligand binding panel; settings: read-out: inhibition of ligand binding
Sequence of dopamine D1 (P21728 whole entry): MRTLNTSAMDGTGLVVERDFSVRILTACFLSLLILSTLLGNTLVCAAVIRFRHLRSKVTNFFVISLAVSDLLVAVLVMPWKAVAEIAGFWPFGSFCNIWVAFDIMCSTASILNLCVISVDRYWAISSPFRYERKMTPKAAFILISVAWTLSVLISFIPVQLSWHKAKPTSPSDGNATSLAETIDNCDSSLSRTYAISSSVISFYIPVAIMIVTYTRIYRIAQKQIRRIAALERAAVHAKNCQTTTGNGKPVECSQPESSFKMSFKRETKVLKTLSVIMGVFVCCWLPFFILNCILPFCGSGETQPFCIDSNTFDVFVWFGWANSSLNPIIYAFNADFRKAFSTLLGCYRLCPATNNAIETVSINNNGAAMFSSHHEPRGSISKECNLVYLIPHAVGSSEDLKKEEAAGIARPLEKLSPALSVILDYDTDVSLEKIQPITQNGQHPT
Summary of the method: as §2

[17] = molecular target: CYP450 2D6 (Homo sapiens, UniProt P10635); assay: CYP450 inhibition, recombinant isoform; assay type: in vitro ADME
Sequence of CYP450 2D6 (P10635 whole entry, canonical isoform): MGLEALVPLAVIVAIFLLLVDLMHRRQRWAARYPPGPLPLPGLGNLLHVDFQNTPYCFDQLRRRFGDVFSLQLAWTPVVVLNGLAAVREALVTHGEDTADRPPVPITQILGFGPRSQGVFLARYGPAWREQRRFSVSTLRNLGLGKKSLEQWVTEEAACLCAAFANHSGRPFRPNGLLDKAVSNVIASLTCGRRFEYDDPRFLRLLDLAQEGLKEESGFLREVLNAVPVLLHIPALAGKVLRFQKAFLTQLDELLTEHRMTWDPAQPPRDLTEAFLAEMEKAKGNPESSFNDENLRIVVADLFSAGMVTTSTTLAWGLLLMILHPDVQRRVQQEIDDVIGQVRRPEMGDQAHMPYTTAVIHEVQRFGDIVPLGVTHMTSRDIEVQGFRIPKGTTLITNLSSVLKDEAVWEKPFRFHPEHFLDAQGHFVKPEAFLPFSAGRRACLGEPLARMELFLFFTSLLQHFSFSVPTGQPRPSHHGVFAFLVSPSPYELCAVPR
Summary of the method: as §1

[18] = test system: chloride channel (γ-aminobutyric acid–gated); assay: CEREP off-target radioligand binding panel; settings: 10 µM
Summary of the method: as §2

[19] = test system: Aβ38, Aβ40, Aβ42 in plasma; assay: Acute single-dose escalation and time course efficacy in NHPs; assay type: in vivo, cynomolgus macaque
Summary of the method: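 Cynomolgus macaques, two male and two female. Escalation phase: single nasogastric doses of 0, 10, 30, 100 and 200 mg/kg, with blood taken 4 h post-dose. Repeat phase: 200 mg/kg for 2 d, then 100 mg/kg for 5 d, with blood on days 1 and 7 at predose and 1, 2, 4, 8 and 24 h. K3EDTA plasma was stored at ≤ −60°C. Aβ38/40/42 were measured by MSD multiplex assay.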

[20] = molecular target: CYP450 2C9 (Homo sapiens, UniProt P11712); assay: CYP450 inhibition, recombinant isoform; assay type: in vitro ADME
Sequence of CYP450 2C9 (P11712 whole entry, canonical isoform): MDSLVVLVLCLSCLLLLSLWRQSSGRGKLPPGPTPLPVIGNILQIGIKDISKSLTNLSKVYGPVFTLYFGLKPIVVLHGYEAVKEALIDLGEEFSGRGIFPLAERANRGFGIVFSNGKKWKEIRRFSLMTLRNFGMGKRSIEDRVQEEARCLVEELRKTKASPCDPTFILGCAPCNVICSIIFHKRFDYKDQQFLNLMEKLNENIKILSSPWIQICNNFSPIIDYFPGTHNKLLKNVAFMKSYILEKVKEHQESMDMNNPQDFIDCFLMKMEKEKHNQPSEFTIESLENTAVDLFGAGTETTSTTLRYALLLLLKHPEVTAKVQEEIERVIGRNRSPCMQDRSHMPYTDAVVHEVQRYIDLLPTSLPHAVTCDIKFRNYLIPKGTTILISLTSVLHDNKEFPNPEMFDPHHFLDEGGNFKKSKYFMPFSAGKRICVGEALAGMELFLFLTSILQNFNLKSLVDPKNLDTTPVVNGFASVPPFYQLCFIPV

[21] = molecular target: CYP450 2C19 (Homo sapiens, UniProt P33261); assay: CYP450 inhibition, recombinant isoform; assay type: in vitro ADME
Sequence of CYP450 2C19 (P33261 whole entry, canonical isoform): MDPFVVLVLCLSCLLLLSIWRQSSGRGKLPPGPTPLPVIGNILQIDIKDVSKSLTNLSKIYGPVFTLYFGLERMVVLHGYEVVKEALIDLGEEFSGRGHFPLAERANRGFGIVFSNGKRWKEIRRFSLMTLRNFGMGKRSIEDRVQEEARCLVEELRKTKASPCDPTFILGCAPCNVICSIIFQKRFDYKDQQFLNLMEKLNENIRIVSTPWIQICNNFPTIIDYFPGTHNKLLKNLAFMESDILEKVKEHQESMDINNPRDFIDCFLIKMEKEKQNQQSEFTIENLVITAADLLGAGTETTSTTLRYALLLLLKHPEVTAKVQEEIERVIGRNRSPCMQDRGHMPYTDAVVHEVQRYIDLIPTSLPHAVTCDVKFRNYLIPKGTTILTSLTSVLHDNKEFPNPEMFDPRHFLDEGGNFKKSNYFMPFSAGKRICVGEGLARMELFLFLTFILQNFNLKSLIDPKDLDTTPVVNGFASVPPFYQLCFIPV
Summary of the method: as §1

Sequence of CYP450 3A4 (P08684 whole entry, canonical isoform): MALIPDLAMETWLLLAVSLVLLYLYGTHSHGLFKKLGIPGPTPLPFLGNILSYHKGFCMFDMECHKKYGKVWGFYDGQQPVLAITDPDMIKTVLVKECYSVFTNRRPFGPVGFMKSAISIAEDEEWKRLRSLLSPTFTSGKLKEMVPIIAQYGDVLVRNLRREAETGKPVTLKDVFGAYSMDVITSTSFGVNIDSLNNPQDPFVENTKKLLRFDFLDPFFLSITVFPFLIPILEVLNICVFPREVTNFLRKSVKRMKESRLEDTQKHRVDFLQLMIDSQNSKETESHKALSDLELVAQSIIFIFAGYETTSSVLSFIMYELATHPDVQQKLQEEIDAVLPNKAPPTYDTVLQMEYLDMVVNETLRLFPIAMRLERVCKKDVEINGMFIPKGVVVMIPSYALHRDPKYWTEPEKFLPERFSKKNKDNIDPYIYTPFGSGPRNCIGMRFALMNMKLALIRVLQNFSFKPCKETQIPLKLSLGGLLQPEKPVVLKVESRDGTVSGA

COc1nc(-c2cc(C)c(N[C@@H](C)c3cc(F)cc(F)c3)nn2)ccc1-n1cnc(C)c1 [Compound 2, (S)-N-(1-(3,5-difluorophenyl)ethyl)-6-(6-methoxy-5-(4-methyl-1H-imidazol-1-yl)pyridin-2-yl)-4-methylpyridazin-3-amine]
IC50 [1]: 9.4 µM | IC50 ([1]; CYP450 IC50 3A4 (m), probe substrate midazolam): 42 µM | inhibition at 10 µM [2]: > 50% | FaSSIF dissolved compound concentration ([3]; FaSSIF pH 6.5, UV/Vis absorbance): 80 | FeSSIF dissolved compound concentration ([3]; FeSSIF pH 5.8, UV/Vis absorbance): 79 | effect on electrocardiogram parameters, including corrected QT interval [4]: no significant effect | major metabolites [5]: no major metabolites | unique human metabolites [5]: absence of any unique human metabolites | Papp A→B [6]: 233 nm/s | clearance ([7]; CL, mice): 0.48 L/h/kg | clearance ([7]; Cl, male CD-1 mice): 0.483 L/h/kg | CL as percent of reported hepatic blood flow ([7]; mice, hepatic blood flow 95 ml/min/kg): < 10% | fraction of dose absorbed from intestinal lumen (fabs) ([7]; mice, kinetic analysis): ~90% | Ames [8]: Negative | safety margin based on comparison of systemic exposures ([9]; AUC at rat NOAEL vs predicted human AUC at 100 mg): more than 130 fold | AUC ([9]; male, rat, in vivo, 60 mg/kg): 586 µg·h/mL | NOAEL at 28 d ([9]; rat, in vivo): 60 mg/kg | GLP 28-d repeat-dose toxicity and in vivo micronucleus study ([9]; rats, data not shown): negative | % PPB H [10]: 99.8% | elimination of detectable Aβ42 in brain [11]: 100% | reduction in plasma Aβ42 levels [11]: > 90% | inhibition at 10 µM [12]: > 50% | GLP Ames bacterial mutagenicity result [13]: positive | full-body necropsy and histopathology [14]: no overt evidence of toxicity | weight gain ([14]; data not shown): no significant effect on weight gain | remaining at 0.5 h, 1 µM [15]: 71% | inhibition at 10 µM [16]: > 50% | IC50 [17]: 11 µM | inhibition of ligand binding [18]: Greater than 50% | effect on levels of Aβ38 in plasma [19]: did not affect | sustained lowering of plasma Aβ42 and Aβ40 peptides ([19]; 200 mg/kg, day 1 of repeat-dosing phase, for over 24 h): ~70% | IC50 [20]: 4.4 µM | IC50 [21]: 12 µM

— paper PMC7931646 (The Journal of Experimental Medicine, 2021)
